Test results taken from article PMC3290340 (Pigment cell & melanoma research, 2012).
Each block holds one molecule with its values, some of them ahead of it.

Columns and labels:
[1] = target: T1, recombinant SPHK2 (Homo sapiens, UniProt Q9NRA0); assay: In vitro SphK activity assay with recombinant SPHK2; format: biochemical; settings: Fig. 2B
T1 sequence (Q9NRA0 1-654): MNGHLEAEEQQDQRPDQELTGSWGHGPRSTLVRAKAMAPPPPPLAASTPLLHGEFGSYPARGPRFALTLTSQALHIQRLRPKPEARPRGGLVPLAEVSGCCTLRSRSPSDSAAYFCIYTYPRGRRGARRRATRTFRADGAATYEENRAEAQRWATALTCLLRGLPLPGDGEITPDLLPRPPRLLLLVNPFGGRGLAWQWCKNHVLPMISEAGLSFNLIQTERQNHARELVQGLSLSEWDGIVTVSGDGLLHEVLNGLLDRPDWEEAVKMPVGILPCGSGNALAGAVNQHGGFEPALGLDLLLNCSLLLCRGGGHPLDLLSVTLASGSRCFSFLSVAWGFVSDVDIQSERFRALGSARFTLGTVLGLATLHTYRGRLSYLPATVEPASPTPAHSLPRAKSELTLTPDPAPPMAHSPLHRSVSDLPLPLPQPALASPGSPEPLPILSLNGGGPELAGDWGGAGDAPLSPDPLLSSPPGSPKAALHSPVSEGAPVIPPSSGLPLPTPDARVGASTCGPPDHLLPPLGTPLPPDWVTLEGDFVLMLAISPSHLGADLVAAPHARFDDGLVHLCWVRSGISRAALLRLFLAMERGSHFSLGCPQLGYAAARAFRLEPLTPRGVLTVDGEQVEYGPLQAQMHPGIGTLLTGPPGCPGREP

[2] = target: recombinant SPHK1 (Homo sapiens, UniProt Q9NYA1); assay: In vitro SphK activity assay with recombinant SPHK1; format: biochemical; settings: recombinant protein, Fig. 2B
[3] = test system: UACC 903 xenografted melanoma tumors; assay: Xenografted UACC 903 melanoma tumor growth; format: in vivo, nude mice; settings: UACC 903 xenograft, 100 mg/kg i.p. Mon/Wed/Fri, day 22
Summary of the method: (§1)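 Female nude mice, 4-6 weeks old, injected s.c. above both rib cages with 5×10^6 UACC 903 or 2.5×10^6 1205 Lu cells in 0.2 ml DMEM/10% FBS. On day 6, randomized (n=5, 10 tumors per group). Dosed i.p. at 100 mg/kg in 50 μl DMSO (or DMSO alone) Mon/Wed/Fri for 3 weeks. Tumor dimensions by calipers; body weight monitored.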

[4] = test system: UACC 903 cells; assay: Cellular S-1-P and ceramide content by LC-MS-MS, UACC 903; format: cell-based, human; settings: UACC 903, 2.5 and 5.0 μM, 48 hours
Summary of the method: (§2)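 UACC 903 or 1205 Lu cells (2.0×10^6, triplicate dishes) in DMEM/10% FBS; after 24 h, PBS-washed and treated 48 h with 2.5 or 5.0 μM test compound or DMSO. Floating cells pelleted at 500 x g, 5 min, 4 °C, PBS-washed and pooled with scraped adherent cells. Extracts assayed by LC-MS-MS for sphingosine, S-1-P and ceramides.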

[5] = Body weight during i.p. treatment; format: in vivo, nude mice; settings: 100 mg/kg
[6] = test system: CYCLIN D1 in UACC 903 cells; assay: Western blot of CYCLIN D1; format: cell-based, human; settings: 72 h; for Decrease in CYCLIN D1 expression: compared to DMSO
Summary of the method: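 UACC 903 cells treated 72 h with test compound or DMSO and lysed in HEPES pH 7.5 buffer with protease/phosphatase inhibitors. Lysates cleared at 10,000 x g, 10 min, 4 °C; 30 μg protein per lane. Blotted to PVDF and detected by ECL. Band intensity densitometry given as percent change versus DMSO-treated cells.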

[7] = test system: melanoma cells; assay: MTS cell viability, average/range over the melanoma cell lines; format: cell-based, human
Summary of the method: (§3)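 5×10^3 cells/well in DMEM/10% FBS, pre-grown 36 h (melanoma lines) or 72 h (FF2441 fibroblasts, FOM melanocytes). Then exposed to test compound (0.5–100 μM) or DMSO for 24, 48 or 72 h. Viability by MTS relative to vehicle-treated cells; IC50 fitted per line. Melanoma values also averaged across the six melanoma lines.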

[8] = test system: 1205 Lu cells; assay: Caspase-3/7 activity; format: cell-based, human; settings: 72 hours, tested 1, 2.5, 5.0 μM
Summary of the method: (§4)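 UACC 903, A375M or 1205 Lu cells (5×10^3/well, 96-well) exposed 72 h to test compound or DMSO. Caspase-3/7 substrate Z-DEVD-R110 (Apo-ONE kit) added 4 h before the end of treatment. Read-out is fold increase in caspase-3/7 activity over DMSO-treated cells. At least 3 independent experiments, SEM.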

[9] = test system: 1205 Lu xenografted melanoma tumors; assay: Xenografted 1205 Lu melanoma tumor growth; format: in vivo, nude mice; settings: 1205 Lu xenograft, 100 mg/kg i.p. Mon/Wed/Fri, day 21
Summary of the method: as §1

[10] = test system: A375M cells; assay: Caspase-3/7 activity; format: cell-based, human; settings: 72 hours, tested 1, 2.5, 5.0 μM
Summary of the method: as §4

[11] = test system: UACC 903 melanoma cells; assay: MTS cell viability, UACC 903; format: cell-based, human
Summary of the method: as §3

[12] = test system: UACC 903 cells; assay: Cell cycle analysis; format: cell-based, human; settings: 72 h
Summary of the method: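 1.5×10^6 UACC 903 cells grown in 100-mm dishes, then treated 72 h with 1, 2.5 or 5.0 μM test compound or DMSO. Floating plus adherent cells collected by trypsinization and stained 30 min at 4 °C (propidium iodide 100 μg/ml, RNase A 20 μg/ml, Triton X-100 3 μg/mL in 0.1% sodium citrate). Phase distribution by FACScan.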

[13] = test system: 1205 Lu melanoma cells; assay: MTS cell viability, 1205 Lu; format: cell-based, human; settings: value of the text (Fig. 3A, 72 hours)
Summary of the method: as §3

[14] = test system: 1205 Lu cells; assay: Cellular S-1-P and ceramide content by LC-MS-MS, 1205 Lu; format: cell-based, human; settings: 48 hours
Summary of the method: as §2

[15] = test system: A375M melanoma cells; assay: MTS cell viability, A375M; format: cell-based, human; settings: value of the text (Fig. 3A, 72 hours)
Summary of the method: as §3

[16] = test system: UACC 903 cells; assay: Caspase-3/7 activity; format: cell-based, human; settings: UACC 903, 72 hours, tested 1, 2.5, 5.0 μM
Summary of the method: as §4

[17] = UACC 903, 2.5 μM, compared to DMSO

recombinant SPHK1, sequence (Q9NYA1 whole entry): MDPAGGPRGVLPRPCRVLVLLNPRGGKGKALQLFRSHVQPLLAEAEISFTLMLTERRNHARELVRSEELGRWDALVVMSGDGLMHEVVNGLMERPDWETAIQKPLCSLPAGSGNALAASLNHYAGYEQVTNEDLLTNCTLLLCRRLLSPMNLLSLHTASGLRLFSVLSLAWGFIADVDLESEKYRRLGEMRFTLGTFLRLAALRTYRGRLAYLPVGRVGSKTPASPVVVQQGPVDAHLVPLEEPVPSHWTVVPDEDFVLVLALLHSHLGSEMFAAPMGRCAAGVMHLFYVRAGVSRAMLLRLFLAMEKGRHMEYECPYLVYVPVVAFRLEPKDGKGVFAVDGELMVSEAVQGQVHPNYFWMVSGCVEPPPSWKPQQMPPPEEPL

Inhibition of SPHK2 activity ([1]; recombinant protein): effective at inhibiting
Selectivity SPHK1 versus SPHK2 ([1]; recombinant proteins): slightly enhanced selectivity to SPHK2
Inhibition of SPHK1 activity [2]: effective at inhibiting
SMILES: Oc1ccc(Nc2nc(-c3ccc(Cl)cc3)cs2)cc1 [SKI-II, 2-(p-hydroxyanilino)-4-(p-chlorophenyl) thiazole]
Difference in tumor volume between vehicle control and treatment group [3]: no effect on tumor growth
Effect on cellular S-1-P [4]: did not effect
Effect on cellular ceramide levels [4]: did not effect
Body weight change [5]: No weight changes

SMILES: O=C(N/N=C/c1c(O)ccc2ccccc12)c1cc(-c2ccc3ccccc3c2)n[nH]1 [SKI-I]
Decrease in CYCLIN D1 expression ([6]; UACC 903, 1 μM): 86.1%
Decrease in CYCLIN D1 expression ([6]; UACC 903, 2.5 μM): 97.1%
CYCLIN D1 levels ([6]; UACC 903, 5 μM): almost undetectable
Fold more effective than SKI-II (average IC50 values) ([7]; SKI-I compared to SKI-II): ~ 10 fold
IC50 ([7]; read-out: Average IC50 for melanoma cells, 24 h treatment): 20.6 µM
Difference in tumor volume between vehicle control and treatment group [3]: ~ 40%
Effect on cellular ceramide levels [4]: induced
Concentration of maximal caspase-3/7 activity [8]: 5 µM
Difference in tumor volume between vehicle control and treatment group [9]: ~ 26%
Body weight change [5]: No weight changes
Concentration of maximal caspase-3/7 activity [10]: 2.5 µM
Reduction of cell viability ([11]; UACC 903, 5 μM, 72 hours): 50%
IC50 ([11]; UACC 903, value of the text (Fig. 3A, 72 hours)): 5.72 ± 0.35 µM
Fold decrease of the G0/G1 cell population [12, 17]: 2.4 fold
Fold increase of the G2/M population [12, 17]: 2.5 fold
G2/M cell population ([12]; UACC 903, 5 μM): below detectable levels
IC50 [13]: 4.89 ± 0.63 µM
Effect on cellular S-1-P [14]: no significant change
Effect on cellular ceramide levels [14]: increased
IC50 [15]: 1.3 ± 0.27 µM
Concentration of maximal caspase-3/7 activity [16]: 5 µM
